# Bioassay records as filed in PubChem BioAssay.
# A selection: hits, their analogues and other compounds. The true share with any hit is near 12%.
# Arbovirus inh = arbovirus infection inhibition; arbovirus infection cell-based antiviral screen; inhibition, % at 10 µM; hit rate 0.37% among 200,000; AID 1251; in the data active means inhibition above about 30%
# CHOP inh = blocks CHOP induction under ER stress; CHO-K1 CHOP-promoter luciferase, tunicamycin-induced, 15-18 h; inhibition, % at 10 µM; hit rate 3.8% among 220,000; AID 2732;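 active means compounds that reduced the stress-induced luciferase reporter signal by more than about 70% of percent inhibition, limit read from the data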;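 further: 0% = tunicamycin plus vehicle and 100% = wells without tunicamycin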
# Rad51 HR inh = blocks human Rad51 in homologous recombination; hRad51 DNA strand exchange, fluorescence dequenching; inhibition, % at 10 µM; hit rate 0.085% among 200,000; AID 1385;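 active means inhibition above 40% at the single screening dose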;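 further: 0% = DMSO control wells and 100% = blanks with heterologous ssDNA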
#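 Material: human Rad51–ssDNA filaments; Probe or stimulus: labelled 47-mer dsDNA for strand exchange; Doses: single 10 µM dose; Incubation: 37 °C 15-min filament assembly, 30-min compound preincubation, 15-min exchange; Technique: FRET fluorescence dequenching, excitation 485 nm, emission 520 nm; Measure: Fluorescence-based percent inhibition, control- and blank-normalised; Benchmarks: plate control and blank wells.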
# Wee1 stabilizer = inhibitors of human Wee1 degradation | reporter increase, % at 5 µM | HeLa Luc-Wee1K328M stability, luciferase luminescence; 100% = proteasome inhibitor MG132 effect | hit rate 1.2% among 220,000;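 active means activation above the mean of all tested compounds plus 3 SD, set per screening run, cut at about 8.8% in these data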;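 further: cells exposed to compound for 20 h before luminescence read; 0% = DMSO alone and 100% = MG132 at 30 µM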
# PKD1 kinase inh = blocks activity of human protein kinase D1; PKD1 kinase fluorescence polarization assay; inhibition, % (concentration not given with the values); hit rate 0.056% among 200,000
# Lmaj promast = reduces viability of Leishmania major promastigotes; inhibition, % at 10 µM; resazurin fluorescence viability; hit rate 9% among 200,000;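 further: promastigotes grown with compound for 44 hours at 28 °C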
# CHOP inh conf = confirmation of CHOP induction inhibitors; CHO-CHOP promoter luciferase reporter, tunicamycin-induced, luminescence; hit rate 45% among 2,100; AID 504437; inhibition, % at 10 µM; shares compounds with CHOP inh;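 active means mean of three repeat readings of reporter signal inhibition above a set limit, cut at about 70% in these data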;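 further: 0% = tunicamycin plus vehicle and 100% = wells lacking tunicamycin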
# * marks the source's active call; other numbers are inactive results; i = inactive; · = not tested or not shown. Unless noted, no stated cut-off is given here; in the data, active means inhibition above about 50%; inactive means the rest.
SMILES,Arbovirus inh,CHOP inh,Rad51 HR inh,Wee1 stabilizer,PKD1 kinase inh,Lmaj promast,CHOP inh conf
Cc1ccc(N=Cc2cc(Br)cc(Cl)c2O)cc1,4,52,·,-1,-2,-4,·
Cc1cccc(NC(=S)NC2CC3C=CC2C3)c1 (stereo unspecified),·,-24,·,3,·,·,·
CCOC(=O)c1sc(NC(=S)NC(=O)CC(C)C)cc1C,-2,107*,29,1,-7,4,20
CC(C)C[C@H](NC(=O)OC(C)(C)C)c1nnc(SCC(=O)Nc2ccc(Br)cc2)o1,8,100*,4,-1,-13,-6,132*
COc1ccc(CC(=O)NNC(=S)Nc2ccccc2)cc1Br,4,2,-2,2,-13,-4,·
CCOc1ccccc1OCCCOc1ccc(C)cc1Br,8,59,·,-3,6,2,·
Cc1c(Cl)c([N+](=O)[O-])nn1CCCC(=O)Nc1cc(Oc2ccccc2)cc([N+](=O)[O-])c1,-10,69,25,0,1,9,·
O=C(NCc1ccco1)c1cc([N+](=O)[O-])ccc1N1CCOCC1,-2,-12,2,1,-2,-3,·
COc1ccc(-n2c(N)c(C(=O)NCc3ccco3)c3nc4ccccc4nc32)cc1OC,-21,104*,·,1,-6,0,34
COc1cccc(N=C2SC(CC(=O)Nc3ccccc3)C(=O)N2Cc2ccccn2)c1 (stereo unspecified),9,5,-1,1,-1,32,·
CCN(CC)CCn1c(SCC(=O)Nc2ccc(F)cc2)nc2c(sc3ccccc32)c1=O,-3,104*,11,-1,-6,12,90*
C=C(C)Cn1c(N2CCC(Cc3ccccc3)CC2)nc2c1c(=O)[nH]c(=O)n2C,-6,99*,2,0,-2,78*,125*
Cc1cccc(Cn2cc(/C=C/[N+](=O)[O-])c3ccccc32)c1,-36,102*,-4,3,-5,77*,-28
O=C(c1nnsc1S(=O)(=O)c1ccc(Cl)cc1)N1CCOCC1,-32,102*,7,-1,3,100*,95*
Cc1cccc(Nc2nc(N)c([N+](=O)[O-])c(NCc3ccccc3)n2)c1,·,102*,·,0,·,·,25
CN(CC(=O)Nc1ccccc1-c1ccccc1)Cc1ccccc1Cl,-12,65,0,-1,0,20,·
Cc1ccc(S(=O)(=O)N2CCC(C(=O)N/N=C/c3cccnc3)CC2)cc1,10,-18,-7,0,22,-7,·
COc1cccc(N(C(=O)CS(=O)CC(=O)Nc2ccc(F)cc2)C(C(=O)NC2CCCCC2)c2cccs2)c1 (stereo unspecified),10,100*,·,-2,-1,25,51
CCC(=O)NNC(=O)CCC(=O)Nc1cccc(Cl)c1C,6,-8,1,7,-6,1,·
Cc1ccccc1C(=O)NNC(=S)NC(=O)c1ccc(Cl)cc1Cl,-19,96*,6,-3,-10,-6,12
Nc1c(C(=O)Nc2nc3ccccc3s2)sc2nc(-c3cccs3)ccc12,-40,102*,-352,1,-2,1,82*
CCOc1ccc(Cc2noc3c2C(=O)CC(C)(C)C3)cc1OCC,2,18,·,1,1,2,·
O=C1CSC(c2cn(-c3ccccc3)nc2-c2ccc3c(c2)OCCO3)N1CCN1CCOCC1 (stereo unspecified),-25,30,-5,-1,-11,-3,·
CNc1nc(Sc2cccc(C(F)(F)F)c2)cc(C(F)(F)F)n1,-17,101*,0,1,-2,1,98*
CC(C)c1nnc(NC(=O)CCS(=O)(=O)c2nc(-c3cccs3)cc(C(F)(F)F)n2)s1,-1,108*,3,1,-10,6,-38
SMILES,Arbovirus inh,CHOP inh,Rad51 HR inh,Wee1 stabilizer,PKD1 kinase inh,Lmaj promast,CHOP inh conf
COCCNC(=O)/C(C#N)=C/c1ccc(OCc2ccccc2)cc1,2,-16,-7,1,-6,24,·
C=CCOC(=O)C1=C(C)NC(SCC(=O)Nc2nccs2)=C(C#N)C1c1cccs1 (stereo unspecified),-24,99*,0,3,7,45,42
O=C(CSc1ncnc2[nH]ncc12)Nc1nc(-c2ccc(F)c(F)c2)cs1,-20,99*,-1,0,-6,14,116*
C/C(=N\Nc1nc(-c2ccccn2)nc2ccccc12)c1ccc(F)cc1,·,46,1,1,·,·,·
CN(C)CCCn1c(SCC(=O)Nc2nc(-c3cccc(Br)c3)cs2)nc2ccccc2c1=O,·,106*,17,-2,·,·,105*
COC(=O)CSc1ccc(S(=O)(=O)N2CCC(C)CC2)cc1[N+](=O)[O-],3,-15,·,1,0,-10,·
COc1ccc(-c2nn(-c3ccccc3)cc2/C=N/N2C(=O)CSC2=S)cc1,-32,112*,5,1,-9,25,77*
Cc1cc(/C=N/n2cnnc2)c(C)n1-c1ccc(OCc2ccc(Cl)cc2Cl)cc1,-31,108*,·,-3,4,98*,114*
NC(=O)CSc1nnc(CSc2ncccn2)n1-c1ccccc1,3,7,·,-2,5,3,·
O=C(Nc1ccc([N+](=O)[O-])cc1)Nc1nc(-c2ccc(Cl)s2)cs1,-22,107*,-76,0,-14,82*,83*
COc1ccc(F)cc1C(=O)C1CCCN(Cc2ccc(Sc3nncn3C)o2)C1 (stereo unspecified),0,6,-6,-2,-5,14,·
COc1ccc(NC(=O)Nc2nnc(-c3ccccc3SCc3ccccc3)s2)cc1,-12,98*,-9,0,3,6,27
O=C(Nc1ccc(F)cc1)Nc1nnc(-c2ccco2)s1,22,96*,-7,2,-2,-5,12
Cn1c(=O)n(CCOc2ccc(Cl)cc2Cl)c2ccccc21,-25,98*,1,1,-3,-1,71*
Cc1nc2c(nnn2Cc2ccccc2)c(=O)[nH]1,6,7,-21,-2,2,-7,·
O=C(Nc1ccccn1)c1cc(-c2cccnc2)nc2ccc(Br)cc12,4,103*,-1,1,8,-2,-15
CCOC(=O)c1ccc(NC(=O)CSCCC(=O)O)cc1,2,-12,-2,-1,-4,-2,·
